Assay results reported in ChEMBL document CHEMBL1914452, “Arene- and quinoline-sulfonamides as novel 5-HT7 receptor ligands” (Bioorg Med Chem, 2011).

Columns and labels:
[1] = target: T1, 5-hydroxytryptamine receptor 7 (Homo sapiens, UniProt P34969); test: Displacement of [3H]-5-CT from human 5-HT7 receptor expressed in HEK293 cells after 1 hr by liquid scintillation counting; assay type: cell-based
Outline: (§1)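 Competition binding with 7–9 compound concentrations, each run in triplicate. 5-HT1A, 5-HT2A and α1 sites were native. 5-HT6 used [3H]-LSD and 5-HT7 used [3H]-5-CT, both on cloned human receptors stably expressed in HEK293 cells. After incubation, samples were vacuum-filtered through GF/B filters and washed with ice-cold buffer. Bound radioactivity was counted by liquid scintillation.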

[2] = test system: Mus musculus; test: Antidepressant like activity in Albino Swiss mouse assessed as reduction of immobility time at 20 mg/kg, ip administered 30 mins before test measured during final 4 mins of the 6 mins session by forced swimming test (reference value: 165 +/- 9.6 sec); assay type: functional; settings: route intraperitoneal
[3] = test system: Mus musculus; test: Antidepressant like activity in Albino Swiss mouse assessed as reduction of immobility time at 5 mg/kg, ip administered 30 mins before test measured during final 4 mins of the 6 mins session by forced swimming test (reference value: 165 +/- 9.6 sec); assay type: functional; settings: route intraperitoneal
[4] = target: T1, 5-hydroxytryptamine receptor 7; test: Antagonist activity at human 5-HT7 receptor expressed in CHO cells assessed as inhibition of serotonin-induced intracellular cAMP accumulation preincubated for 20 mins measured after 10 mins by radioimmunoassay; assay type: functional, cell-based
[5] = test system: Mus musculus; test: Neurotoxicity in Albino Swiss mouse assessed as effect on number of crossings at 10 mg/kg, ip administered 30 mins before test measured for 30 mins; assay type: toxicity, organism-based; design: dose 10 mg/kg, route intraperitoneal; settings: in vivo, 0.5 h
Outline: (§2)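 Spontaneous locomotor activity in mice, recorded over 2–6 min (the swim-test observation window) or over a 30-min session. Drug was suspended in 1% aqueous Tween 80 and given ip at 10 ml/kg, 30 min beforehand, with vehicle-injected controls. Tests ran blind during the light phase (09.00–14.00 h), using 7–10 animals per dose, each used once.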

[6] = target: 5-hydroxytryptamine receptor 6 (Homo sapiens, UniProt P50406); test: Displacement of [3H]-LSD from human 5-HT6 receptor expressed in HEK293 cells after 1 hr by liquid scintillation counting; assay type: cell-based; outline: as §1
Sequence of 5-hydroxytryptamine receptor 6 (P50406 whole entry): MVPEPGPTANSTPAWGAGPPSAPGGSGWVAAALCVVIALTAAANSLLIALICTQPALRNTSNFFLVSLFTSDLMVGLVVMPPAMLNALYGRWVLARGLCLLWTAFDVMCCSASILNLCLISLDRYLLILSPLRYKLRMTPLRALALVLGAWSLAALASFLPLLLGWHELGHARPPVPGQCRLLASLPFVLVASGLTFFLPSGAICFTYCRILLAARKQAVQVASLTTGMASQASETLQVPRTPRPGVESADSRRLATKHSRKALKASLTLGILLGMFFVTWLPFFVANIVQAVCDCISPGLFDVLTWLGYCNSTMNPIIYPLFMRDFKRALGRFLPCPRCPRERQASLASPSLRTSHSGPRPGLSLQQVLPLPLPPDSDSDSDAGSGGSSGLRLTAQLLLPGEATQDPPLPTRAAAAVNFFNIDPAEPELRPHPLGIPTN

[7] = target: 5-hydroxytryptamine receptor 2A (Rattus norvegicus, UniProt P14842); test: Displacement of [3H]-ketanserin from 5-HT2A receptor in rat cortex by liquid scintillation counting; outline: as §1
Sequence of 5-hydroxytryptamine receptor 2A (P14842 whole entry): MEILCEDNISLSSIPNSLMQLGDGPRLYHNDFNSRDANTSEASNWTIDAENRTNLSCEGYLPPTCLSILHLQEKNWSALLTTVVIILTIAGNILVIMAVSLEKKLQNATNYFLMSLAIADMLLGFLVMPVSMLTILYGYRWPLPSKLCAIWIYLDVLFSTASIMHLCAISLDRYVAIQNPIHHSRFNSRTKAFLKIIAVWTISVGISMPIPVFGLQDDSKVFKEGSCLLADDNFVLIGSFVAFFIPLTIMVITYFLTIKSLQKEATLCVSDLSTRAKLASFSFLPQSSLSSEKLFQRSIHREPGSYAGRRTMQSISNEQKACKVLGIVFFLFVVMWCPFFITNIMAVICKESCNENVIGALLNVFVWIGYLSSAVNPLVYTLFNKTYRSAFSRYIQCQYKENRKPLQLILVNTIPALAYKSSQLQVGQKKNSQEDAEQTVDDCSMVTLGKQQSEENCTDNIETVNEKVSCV

[8] = test system: Mus musculus; test: Antidepressant like activity in Albino Swiss mouse assessed as reduction in immobility time at 10 mg/kg, ip administered 30 mins before test measured during final 4 mins of the 6 mins session by forced swimming test; assay type: functional; design: scale not given: the % may be the effect or the level left; settings: route intraperitoneal
[9] = target: T2, Adrenergic receptor alpha-1 (Rattus norvegicus, UniProt P15823+P23944+P43140); test: Displacement of [3H]-prazosin from alpha 1 receptor in rat cortex by liquid scintillation counting; outline: as §1
T2 sequence (P15823 whole entry): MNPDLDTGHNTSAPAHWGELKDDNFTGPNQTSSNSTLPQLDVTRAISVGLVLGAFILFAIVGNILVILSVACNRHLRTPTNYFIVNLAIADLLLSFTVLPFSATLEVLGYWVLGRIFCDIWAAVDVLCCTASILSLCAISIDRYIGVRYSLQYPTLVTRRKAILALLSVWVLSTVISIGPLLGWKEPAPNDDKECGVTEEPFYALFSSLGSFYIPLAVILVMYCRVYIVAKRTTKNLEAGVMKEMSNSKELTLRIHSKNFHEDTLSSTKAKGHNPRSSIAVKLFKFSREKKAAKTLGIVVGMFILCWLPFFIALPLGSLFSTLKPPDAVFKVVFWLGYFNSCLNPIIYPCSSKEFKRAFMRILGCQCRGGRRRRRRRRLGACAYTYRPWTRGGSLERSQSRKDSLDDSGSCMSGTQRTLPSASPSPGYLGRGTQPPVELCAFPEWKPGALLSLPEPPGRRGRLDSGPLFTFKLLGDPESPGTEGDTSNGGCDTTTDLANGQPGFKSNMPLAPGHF
T2 sequence (P23944 whole entry): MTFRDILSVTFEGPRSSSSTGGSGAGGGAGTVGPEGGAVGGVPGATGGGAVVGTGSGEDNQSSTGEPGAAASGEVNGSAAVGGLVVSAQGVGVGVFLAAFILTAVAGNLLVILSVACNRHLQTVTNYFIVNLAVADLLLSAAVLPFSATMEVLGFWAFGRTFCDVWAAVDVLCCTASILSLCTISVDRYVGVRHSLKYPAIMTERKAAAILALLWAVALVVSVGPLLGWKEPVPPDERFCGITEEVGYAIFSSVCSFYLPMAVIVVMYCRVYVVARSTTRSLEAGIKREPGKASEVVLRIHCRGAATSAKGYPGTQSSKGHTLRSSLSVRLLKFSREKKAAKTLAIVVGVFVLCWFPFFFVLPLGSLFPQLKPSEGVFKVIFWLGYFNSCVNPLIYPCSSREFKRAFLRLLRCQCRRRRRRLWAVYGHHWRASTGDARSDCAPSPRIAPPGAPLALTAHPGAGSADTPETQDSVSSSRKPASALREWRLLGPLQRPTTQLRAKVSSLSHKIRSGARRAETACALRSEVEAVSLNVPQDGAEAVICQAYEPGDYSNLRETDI
T2 sequence (P43140 whole entry): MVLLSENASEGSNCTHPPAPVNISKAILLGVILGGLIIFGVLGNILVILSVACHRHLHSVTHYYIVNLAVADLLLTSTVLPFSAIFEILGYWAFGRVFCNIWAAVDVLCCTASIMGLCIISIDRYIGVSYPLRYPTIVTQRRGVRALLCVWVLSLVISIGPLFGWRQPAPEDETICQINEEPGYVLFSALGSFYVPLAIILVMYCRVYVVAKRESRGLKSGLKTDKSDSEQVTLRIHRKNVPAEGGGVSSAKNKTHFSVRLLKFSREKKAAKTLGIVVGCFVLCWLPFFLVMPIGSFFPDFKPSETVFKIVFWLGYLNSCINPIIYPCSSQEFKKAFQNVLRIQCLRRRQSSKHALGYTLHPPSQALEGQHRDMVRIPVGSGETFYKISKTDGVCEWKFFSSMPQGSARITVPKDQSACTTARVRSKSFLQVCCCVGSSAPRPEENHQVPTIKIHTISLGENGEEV

[10] = test system: Mus musculus; test: Antidepressant like activity in Albino Swiss mouse assessed as reduction of immobility time at 10 mg/kg, ip administered 30 mins before test measured during final 4 mins of the 6 mins session by forced swimming test (reference value: 165 +/- 9.6 sec); assay type: functional; settings: route intraperitoneal
[11] = test system: HEK293; test: Selectivity ratio of Ki for 5-HT1A receptor in rat hippocampus to Ki for human 5-HT7 receptor expressed in HEK293 cells; assay type: cell-based
[12] = target: T3, 5-hydroxytryptamine receptor 1A (Rattus norvegicus, UniProt P19327); test: Displacement of [3H]-8-OH-DPAT from 5-HT1A receptor in rat hippocampus by liquid scintillation counting; assay type: tissue-based; outline: as §1
T3 sequence (P19327 whole entry): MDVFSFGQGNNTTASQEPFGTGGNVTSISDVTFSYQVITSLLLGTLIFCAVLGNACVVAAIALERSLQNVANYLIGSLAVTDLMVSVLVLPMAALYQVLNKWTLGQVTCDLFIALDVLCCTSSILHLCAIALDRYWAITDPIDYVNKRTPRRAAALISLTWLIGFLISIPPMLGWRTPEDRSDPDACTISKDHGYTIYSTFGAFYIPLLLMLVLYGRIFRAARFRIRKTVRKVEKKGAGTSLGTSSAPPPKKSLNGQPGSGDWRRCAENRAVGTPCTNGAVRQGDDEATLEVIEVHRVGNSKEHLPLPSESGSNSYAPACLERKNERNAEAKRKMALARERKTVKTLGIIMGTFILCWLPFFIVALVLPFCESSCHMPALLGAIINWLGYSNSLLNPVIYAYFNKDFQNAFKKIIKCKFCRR

[13] = test system: Mus musculus; test: Neurotoxicity in Albino Swiss mouse assessed as effect on number of crossings at 10 mg/kg, ip administered 30 mins before test measured for 2 to 6 mins; assay type: toxicity, organism-based; design: dose 10 mg/kg, route intraperitoneal; settings: in vivo; outline: as §2

T1 sequence (P34969 whole entry): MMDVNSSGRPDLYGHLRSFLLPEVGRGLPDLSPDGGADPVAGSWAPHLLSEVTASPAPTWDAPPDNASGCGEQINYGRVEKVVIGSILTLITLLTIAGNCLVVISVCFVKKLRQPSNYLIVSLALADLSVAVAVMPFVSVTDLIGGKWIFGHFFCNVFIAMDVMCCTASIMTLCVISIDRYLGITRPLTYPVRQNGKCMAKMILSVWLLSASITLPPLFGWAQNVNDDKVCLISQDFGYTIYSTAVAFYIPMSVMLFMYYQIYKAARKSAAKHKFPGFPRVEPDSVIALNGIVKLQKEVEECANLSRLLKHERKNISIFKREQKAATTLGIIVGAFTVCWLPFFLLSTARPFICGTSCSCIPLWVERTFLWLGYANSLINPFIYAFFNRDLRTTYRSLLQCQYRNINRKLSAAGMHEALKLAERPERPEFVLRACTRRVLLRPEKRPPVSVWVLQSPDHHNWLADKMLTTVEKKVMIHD

CCN(CCCN1CCN(c2ccccc2OC)CC1)S(=O)(=O)c1ccc(C)cc1
Ki [1]: 19 nM

CCN(CCCCN1CCC2CCCCC2C1)S(=O)(=O)c1cccc2cccnc12 (centres undefined)
Time [2]: 182.3 s | Time [3]: 155.2 s | Kb [4]: 140 nM | Activity [5]: Non-toxic | Ki [6]: 1950 nM | Ki [7]: 6280 nM | Activity [8]: 22% | Ki [9]: 155 nM | Ki [1]: 13 nM | Time [10]: 128.1 s | Ratio Ki [11]: 84.5 | Ki [12]: 1100 nM | Activity [13]: Non-toxic

O=S(=O)(NCCCN1CCc2ccccc2C1)c1ccc2ccccc2c1
Ki [1]: 80 nM

COc1ccccc1N1CCN(CCCCNS(=O)(=O)c2ccc3ncccc3c2)CC1
Ki [1]: 132 nM | Ratio Ki [11]: 0.3 | Ki [12]: 40 nM

COc1ccccc1N1CCN(CCCNS(=O)(=O)c2cccc3cccnc23)CC1
Ki [6]: 1640 nM | Ki [7]: 2160 nM | Ki [1]: 90 nM | Ratio Ki [11]: 0.4 | Ki [12]: 37 nM

O=S(=O)(NCCN1CCc2ccccc2C1)c1ccc2ccccc2c1
Ki [1]: 78 nM

CCN(CCCCCN1CCC2CCCCC2C1)S(=O)(=O)c1cccc2cccnc12 (centres undefined)
Time [2]: 181.2 s | Time [3]: 144.8 s | Kb [4]: 1300 nM | Ki [6]: 4590 nM | Ki [7]: 1790 nM | Ki [9]: 92 nM | Ki [1]: 33 nM | Time [10]: 158.6 s | Ratio Ki [11]: 9.5 | Ki [12]: 313 nM

O=S(=O)(NCCCCN1CCc2ccccc2C1)c1ccccc1
Ki [1]: 94 nM

O=S(=O)(NCCCCN1CCc2ccccc2C1)c1cccc2ccccc12
Ki [1]: 296 nM

O=S(=O)(NCCCCN1CCc2ccccc2C1)c1ccc2ncccc2c1
Ki [6]: 8250 nM | Ki [7]: 1520 nM | Ki [1]: 224 nM | Ratio Ki [11]: 1 | Ki [12]: 233 nM

COc1ccccc1N1CCN(CCCNS(=O)(=O)c2ccc3ncccc3c2)CC1
Ki [6]: 2840 nM | Ki [7]: 825 nM | Ki [1]: 156 nM | Ratio Ki [11]: 0.1 | Ki [12]: 18 nM

COc1ccccc1N1CCN(CCCCNS(=O)(=O)c2cccc3cccnc23)CC1
Ki [1]: 55 nM | Ratio Ki [11]: 0.9 | Ki [12]: 53 nM

O=S(=O)(NCCN1CCc2ccccc2C1)c1ccccc1
Ki [1]: 773 nM

COc1ccccc1N1CCN(CCCCNS(=O)(=O)c2cnc3ccccc3c2)CC1
Ki [1]: 79 nM | Ratio Ki [11]: 0.05 | Ki [12]: 3.7 nM

NCCCN(CCN1CCc2ccccc2C1)S(=O)(=O)c1ccccc1
Ki [1]: 3010 nM

NCCCN(CCCN1CCc2ccccc2C1)S(=O)(=O)c1ccccc1
Ki [1]: 335 nM

COc1cccc2c1CCN(CCCNS(=O)(=O)c1cccc3ccccc13)C2
Ki [1]: 360 nM

NCCN(CCCN1CCc2ccccc2C1)S(=O)(=O)c1ccccc1
Ki [1]: 267 nM

O=S(=O)(NCCCCN1CCc2ccccc2C1)c1ccc2ccccc2c1
Ki [1]: 64 nM

CCN(CCCN1CCN(c2ccccc2OC)CC1)S(=O)(=O)c1ccc2ncccc2c1
Ki [6]: 1920 nM | Ki [7]: 1320 nM | Ki [1]: 29 nM | Ratio Ki [11]: 0.9 | Ki [12]: 25 nM

NCCCN(CCCCN1CCc2ccccc2C1)S(=O)(=O)c1ccccc1
Ki [1]: 235 nM

CCN(CCCCN1CCN(c2ccccc2OC)CC1)S(=O)(=O)c1ccc2ncccc2c1
Ki [1]: 41 nM | Ratio Ki [11]: 0.5 | Ki [12]: 21 nM

O=S(=O)(NCCCCN1CCc2ccccc2C1)c1cnc2ccccc2c1
Ki [6]: 8640 nM | Ki [7]: 590 nM | Ki [1]: 228 nM | Ratio Ki [11]: 1.3 | Ki [12]: 305 nM

O=S(=O)(NCCCN1CCc2ccccc2C1)c1ccccc1
Ki [1]: 270 nM

O=S(=O)(NCCCCN1CCc2ccccc2C1)c1cccc2cccnc12
Ki [6]: 1460 nM | Ki [7]: 4180 nM | Ki [1]: 88 nM | Ratio Ki [11]: 3 | Ki [12]: 271 nM

O=S(=O)(NCCCCN1CCC2CCCCC2C1)c1cnc2ccccc2c1 (centres undefined)
Ki [1]: 995 nM | Ratio Ki [11]: 1.5 | Ki [12]: 1450 nM

CCN(CCCCN1CCN(c2ccccc2OC)CC1)S(=O)(=O)c1cccc2cccnc12
Ki [1]: 37 nM | Ratio Ki [11]: 0.8 | Ki [12]: 30 nM

O=S(=O)(NCCCN1CCC2CCCCC2C1)c1ccc2ncccc2c1 (centres undefined)
Ki [1]: 1420 nM | Ratio Ki [11]: 3 | Ki [12]: 4310 nM

O=S(=O)(NCCCCN1CCC2CCCCC2C1)c1cccc2cccnc12 (centres undefined)
Ki [1]: 1260 nM | Ratio Ki [11]: 2.8 | Ki [12]: 3570 nM

CC1CCN(CC[C@H]2CCCN2S(=O)(=O)c2cccc(O)c2)CC1
Time [2]: 139.3 s | Time [3]: 136.1 s | Activity [5]: Non-toxic | Activity [8]: 33% | Time [10]: 110.8 s | Activity [13]: Non-toxic

CCN(CCCCN1CCC2CCCCC2C1)S(=O)(=O)c1cnc2ccccc2c1 (centres undefined)
Ki [6]: 14500 nM | Ki [7]: 5090 nM | Ki [1]: 187 nM | Ratio Ki [11]: 1.7 | Ki [12]: 325 nM

O=S(=O)(NCCCCN1CCc2sccc2C1)c1cnc2ccccc2c1
Ki [6]: 17400 nM | Ki [7]: 1080 nM | Ki [1]: 506 nM | Ratio Ki [11]: 1.9 | Ki [12]: 986 nM

CCN(CCCCN1CCN(c2ccccc2OC)CC1)S(=O)(=O)c1cnc2ccccc2c1
Ki [1]: 38 nM | Ratio Ki [11]: 0.2 | Ki [12]: 9.3 nM

O=S(=O)(NCCCCN1CCc2sccc2C1)c1ccc2cccnc2c1
Ki [6]: 17500 nM | Ki [7]: 2650 nM | Ki [1]: 334 nM | Ratio Ki [11]: 1.4 | Ki [12]: 483 nM
